# Data as given in ChEMBL document CHEMBL1129483, “Antitumor 2-(aminocarbonyl)-1,2-bis(methylsulfonyl)-1-(2-chloroethyl)- hydrazines” (1996).
# “And” between values parts separate entries of the source, which are not always exact repeats. Equal values may be shown once.
# Legend:
# Format in all cases: functional
# Mus musculus [1] = assay: Average survival time of treated /control mice*100 was determined at a daily dose of 50 mg/kg
# In short: (§1)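 L1210 leukemia cells kept by serial passage in culture. 10^5 cells given ip to CD2F1 mice. Drug in 100% DMSO given ip once daily for 6 days starting 24 h after implant. 5–10 mice per group, with vehicle-treated controls. %T/C is average survival time of treated mice over controls ×100. 60-day survivors (cures) are excluded from the calculation.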
# Mus musculus [2] = assay: Average percent change in body weight from onset to termination of therapy at dose 100(mg/kg)
# In short: (§2)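 CD2F1 mice implanted ip with 10^5 L1210 leukemia cells (kept by serial passage in culture and periodic ip passage in donor mice). Drug given ip in 100% DMSO, at most 0.025 mL, once daily for 6 consecutive days starting 24 h after implantation. Groups of 5–10 mice; vehicle-treated tumor-bearing controls. Body weight change is the average percent from onset to termination of therapy, used as a toxicity index.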
# Mus musculus [3] = assay: %60 day survivors were determined for the compound as the mouse […] at dose 50 mg/kg
# In short: (§3)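 L1210 leukemia cells kept by serial passage in culture. 10^5 cells given ip to CD2F1 mice. Drug in 100% DMSO, at most 0.025 mL, given ip once daily for 6 consecutive days starting 24 h after implant. 5–10 mice per group, with vehicle-treated tumor-bearing controls. Value is the percentage of mice alive and symptom-free 60 days after tumor implant.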
# Mus musculus [4] = assay: %60 day survivors were determined for the compound as the mouse […] at dose 150 mg/kg; in short: as §3
# Mus musculus [5] = assay: Average survival time of treated /control mice*100 was determined at a daily dose of 20 mg/kg; in short: as §1
# Mus musculus [6] = assay: Average percent change in body weight from onset to termination of therapy at dose 25(mg/kg); in short: as §2
# Mus musculus [7] = assay: Average percent change in body weight from onset to termination of therapy at dose 10(mg/kg); in short: as §2
# Mus musculus [8] = assay: Average percent change in body weight from onset to termination of therapy at dose 15(mg/kg); in short: as §2
# Mus musculus [9] = assay: Average percent change in body weight from onset to termination of therapy at dose 50(mg/kg); in short: as §2
# Mus musculus [10] = assay: Average survival time of treated /control mice*100 was determined at a daily dose of 150 mg/kg; in short: as §1
# Mus musculus [11] = assay: Average survival time of treated /control mice*100 was determined at a daily dose of 5 mg/kg; in short: as §1
# Mus musculus [12] = assay: Average percent change in body weight from onset to termination of therapy at dose 20(mg/kg); in short: as §2
# Mus musculus [13] = assay: Average percent change in body weight from onset to termination of therapy at dose 5(mg/kg); in short: as §2
# Mus musculus [14] = assay: Average survival time of treated /control mice*100 was determined at a daily dose of 25 mg/kg; in short: as §1
# Mus musculus [15] = assay: %60 day survivors were determined for the compound as the mouse […] at dose 100 mg/kg; in short: as §3
# Mus musculus [16] = assay: Average survival time of treated /control mice*100 was determined at a daily dose of 10 mg/kg; in short: as §1
# Mus musculus [17] = assay: Average survival time of treated /control mice*100 was determined at a daily dose of 15 mg/kg; in short: as §1
# Mus musculus [18] = assay: Average percent change in body weight from onset to termination of therapy at dose 150(mg/kg); in short: as §2
# Mus musculus [19] = assay: %60 day survivors were determined for the compound as the mouse […] at dose 10 mg/kg; in short: as §3
# Mus musculus [20] = assay: Average percent change in body weight from onset to termination of therapy at dose 75(mg/kg); in short: as §2
# Mus musculus [21] = assay: %60 day survivors were determined for the compound as the mouse […] at dose 25 mg/kg; in short: as §3
# Mus musculus [22] = assay: %60 day survivors were determined for the compound as the mouse […] at dose 75 mg/kg; in short: as §3
# Mus musculus [23] = assay: %60 day survivors were determined for the compound as the mouse […] at dose 15 mg/kg; in short: as §3
# Mus musculus [24] = assay: %60 day survivors were determined for the compound as the mouse […] at dose 5 mg/kg; in short: as §3
# Mus musculus [25] = assay: %60 day survivors were determined for the compound as the mouse […] at dose 20 mg/kg; in short: as §3
# Mus musculus [26] = assay: Average survival time of treated /control mice*100 was determined at a daily dose of 75 mg/kg; in short: as §1
# Mus musculus [27] = assay: Average survival time of treated /control mice*100 was determined at a daily dose of 100 mg/kg; in short: as §1
Compound,Change (Mus musculus [2]),Survivors (Mus musculus [3]),T/C (Mus musculus [5]),Change (Mus musculus [6]),Change (Mus musculus [7]),Change (Mus musculus [8]),Change (Mus musculus [9]),T/C (Mus musculus [11]),Change (Mus musculus [12]),Change (Mus musculus [13]),T/C (Mus musculus [16]),T/C (Mus musculus [17]),Survivors (Mus musculus [19]),Survivors (Mus musculus [23]),other results
CCOC(=O)C(Cc1ccccc1)NC(=O)N(N(CCCl)S(C)(=O)=O)S(C)(=O)=O (centres undefined),-2%,60%,174%,-0.9%,-0.5%,-1.9%,-2%,147%,-1.9%,-2.5%,165%,160%,–,–,T/C (Mus musculus [1]): 225%; Survivors (Mus musculus [4]): 20%; T/C (Mus musculus [10]): 169%; T/C (Mus musculus [14]): 177%; Survivors (Mus musculus [15]): 100%; Change (Mus musculus [18]): -5%
CCOC(=O)C(C)NC(=O)N(N(CCCl)S(C)(=O)=O)S(C)(=O)=O (centres undefined),-2.5%,100%,227%,-2.5%,-1.4%,-0.5%,-3.3%,170%,-1.5%,-2%,178%,185%,20%,–,Change (Mus musculus [20]): -2.5%; Survivors (Mus musculus [21]): 60%; Survivors (Mus musculus [22]): 80%; T/C (Mus musculus [14]): 239%
CNC(=O)N(N(CCCl)S(C)(=O)=O)S(C)(=O)=O [LAROMUSTINE],–,–,–,–,-5.6%,-2.1%,–,234%,–,9.9%,–,–,100%,100%,Survivors (Mus musculus [24]): 40%
CS(=O)(=O)N(CCCl)N(C(=O)NCCCCl)S(C)(=O)=O,–,–,–,–,-5.6%,-8.8%,–,111%,–,-2.8%,187%,192%,–,20%,–
CS(=O)(=O)N(CCCl)N(C(=O)NCCCl)S(C)(=O)=O,–,–,239%,–,-4.7%,-4%,–,–,-10.4%,–,–,216%,100%,80%,Survivors (Mus musculus [25]): 80%
C=CCNC(=O)N(N(CCCl)S(C)(=O)=O)S(C)(=O)=O,–,–,–,–,-2.1%,-2.9%,–,184%,–,-1.6%,394%,–,40%,100%,Survivors (Mus musculus [24]): 20%
CCOC(=O)CNC(=O)N(N(CCCl)S(C)(=O)=O)S(C)(=O)=O,-4%,80%,–,-0.5%,-1.4%,-0.5%,-2.5%,151%,-3.7%,-1.5%,202%,202%,20%,–,T/C (Mus musculus [26]): 119%; T/C (Mus musculus [5]; 20 mg/kg): 191% and 138%; T/C (Mus musculus [27]): 115%; Survivors (Mus musculus [25]): 20%; Change (Mus musculus [20]): -1.5%; Survivors (Mus musculus [21]): 100%; Survivors (Mus musculus [22]): 60%
